Experimental data published in article PMC12533025 (Scientific Reports, 2025).
One block for each molecule: values may come before it.

Assays:
male Wistar mice = test: Warm-water tail-flick test; format: in vivo; conditions: for acute antinociceptive agonist effect, tail flick assay: up to 30 mg/kg dose; for percentage of maximum possible effect (% MPE), tail flick assay: compared with the KOP agonist Nalbuphine
KOP [1] = biological target: T1, KOP (Mus musculus, UniProt P33534); test: Radioligand competitive binding assay, KOP; conditions: KOP versus MOP binding
prolactin = test: Prolactin ELISA assay; format: in vivo, mice; conditions: rat prolactin ELISA test; relative to normal level
Summary of the method: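 After dosing, blood is drawn by retro-orbital sinus bleed from isoflurane-anaesthetised mice and spun at 1000 g, 4 °C, 10 min. Plasma is diluted 1:20 and prolactin is measured by […] prolactin sandwich ELISA per kit protocol. Values are in ng/mL. Groups are compared with control by one-way ANOVA and Dunnett post-hoc test (p < 0.05).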

MOP [2] = biological target: T2, MOP (Mus musculus, UniProt P42866); test: Radioligand competitive binding assay, MOP; conditions: MOP over KOP
KOP [3] = biological target: T1, KOP; test: [35S]-GTPγS stimulated binding functional assay, KOP; format: biochemical; conditions: for agonism in the [35S]-GTPγS functional assay: KOP and MOP functional assay
Summary of the method: (§1)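 Membranes come from CHO cells expressing cloned mouse opioid receptors. Membrane protein (10 µg) is incubated with test compound (5µM), […] and 0.1nM [35S]-GTPγS in 50mM Tris, 3mM MgCl2, 0.2mM EDTA, pH 7.7, for 2 h at room temperature. Non-specific binding is defined with 20µM unlabelled GTPγS. Full-agonist references at 5µM are DAMGO (MOP) and salvinorin A (KOP).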

MOP [4] = biological target: T2, MOP; test: [35S]-GTPγS stimulated binding functional assay, MOP; format: biochemical
Summary of the method: as §1

[5] = clinical trials; cited from earlier work
KOP [6] = conditions: [35S]GTP-γ-S assay; cited from earlier work
[7] = cited from earlier work

Structure (SMILES): CC(C)[C@H](CN1CCc2ccccc2C1)NC(=O)Cc1c[nH]c2ccccc12 [(R)-10c, (R)-N-(1-(3,4-dihydroisoquinolin-2(1H)-yl)-3-methylbutan-2-yl)-2-(1H-indol-3-yl)acetamide]
acute antinociceptive agonist effect, tail flick assay (male Wistar mice): failed to show any significant agonist effect

KOP selectivity (KOP [1]): most selective
Structure (SMILES): CC(C)Cc1ccc([C@@H](C)C(=O)NC(CN2CCc3ccccc3C2)C(C)C)cc1 (stereo partly drawn) [(R)-10d]
percentage of maximum possible effect (% MPE), tail flick assay (male Wistar mice): comparable to that of the KOP agonist Nalbuphine | blood prolactin levels (prolactin): double

Structure (SMILES): Cc1c(CC(=O)N[C@@H](CN2CCc3ccccc3C2)C(C)C)cccc1[N+](=O)[O-] [(R)-10m, (R)-N-(1-(3,4-dihydroisoquinolin-2(1H)-yl)-3-methylbutan-2-yl)-2-(2-methyl-3-nitrophenyl)acetamide]
MOP selectivity (MOP [2]): 23 fold | EC50 (KOP [3]): 666 nM | EC50 (MOP [4]): 94.5 nM | IC50 (MOP [4]): 94.5 nM | latency in the tail-flick animal model (male Wistar mice; compared with positive control Nalbuphine): comparable latency to the positive control, Nalbuphine | percentage of maximum possible effect (% MPE), tail flick assay (male Wistar mice): comparable to that of the KOP agonist Nalbuphine | blood prolactin levels (prolactin): double

Structure (SMILES): CC(C)[C@@H](CN1CCc2ccccc2C1)NC(=O)c1cccc(-c2cccc(O)c2)c1 [(S)-10h, (S)-N-(1-(3,4-dihydroisoquinolin-2(1H)-yl)-3-methylbutan-2-yl)-3′-hydroxy-[1,1′-biphenyl]-3-carboxamide]
functional character at KOP/MOP (KOP [3]; KOP and MOP): non-selective KOP/MOP antagonist | agonism in the [35S]-GTPγS functional assay (KOP [3]): failed to produce any agonism | acute antinociceptive agonist effect, tail flick assay (male Wistar mice): failed to show any significant agonist effect

agonism in the [35S]-GTPγS functional assay (KOP [3]): failed to produce any agonism
Structure (SMILES): CC(C)[C@@H](CN1CCc2ccccc2C1)NC(=O)c1cccc(-c2cccc(C#N)c2)c1 [(S)-10i, (S)-3′-cyano-N-(1-(3,4-dihydroisoquinolin-2(1H)-yl)-3-methylbutan-2-yl)-[1,1′-biphenyl]-3-carboxamide]
acute antinociceptive agonist effect, tail flick assay (male Wistar mice): failed to show any significant agonist effect

Structure (SMILES): CC(C)[C@@H](CN1CCc2ccccc2C1)NC(=O)c1cccc(-c2cccnc2)c1 [(S)-10j, (S)-N-(1-(3,4-dihydroisoquinolin-2(1H)-yl)-3-methylbutan-2-yl)-3-(pyridin-3-yl)benzamide]
percentage of maximum possible effect (% MPE), tail flick assay (male Wistar mice): comparable to that of the KOP agonist Nalbuphine | blood prolactin levels (prolactin): double

Structure (SMILES): Cc1cc(C)cc([C@@H]2CCCN2Cc2ccc(Oc3ccc(C(N)=O)cc3F)cc2)c1 [Aticaprant]
adverse effects (NSVT) [5]: devoid of the NSVT effect

Structure (SMILES): CC(C)[C@@H](CN1CC[C@@](C)(c2cccc(O)c2)[C@@H](C)C1)NC(=O)[C@H]1Cc2ccc(O)cc2CN1 [JDTic]
Ki (KOP [6]): 0.006 nM | µ/ĸ ratio (KOP [6]): 570 | δ/ĸ ratio (KOP [6]): > 16600 | adverse effects (NSVT) [5]: non-sustained ventricular tachycardia (NSVT) | blood–brain barrier penetration [7]: low blood–brain barrier penetration
